Experimental data as given in PMC6937391 (Leukemia research, 2019).

Experiments:
[1] = biological target: T-L (β2) proteasomal sub-catalytic activity (Homo sapiens, UniProt Q99436); assay: Cell-based proteasome activity assay; conditions: Ki50 T-L (β2), 24 h treatment
U266 cells = assay: Cell viability assay; type: cell-based; conditions: Homo sapiens, U-266, 24 h, read-out: EC50 (cell viability)
Method in brief: (§1)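 Cells kept in RPMI 1640 with 10% heat-inactivated FBS and penicillin/streptomycin at 37°C, 5% CO2. Plated 24 h before a 24 h exposure to test compound diluted from DMSO stock; vehicle controls got 1% DMSO. CellTiter-Glo added, equilibrated 5 min at 37°C, luminescence read at 470 nm (1 s). Survival as % of untreated control; EC50 from 3- or 4-parameter nonlinear regression.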

Granta BzR cells = assay: Cell viability assay; type: cell-based; conditions: 24 h, read-out: EC50 (cell viability)
U266 BzR cells = assay: Cell viability assay; type: cell-based; conditions: Homo sapiens, U-266, 24 h, read-out: EC50 (cell viability)
MM.1S cells = assay: Cell viability assay; type: cell-based; conditions: Homo sapiens, MM1.S, 24 h, read-out: EC50 (cell viability)
Method in brief: as §1

Granta cells = assay: Cell viability assay; type: cell-based; conditions: 24 h, read-out: EC50 (cell viability)
Method in brief: as §1

MM.1S BzR cells = assay: Cell viability assay; type: cell-based; conditions: Homo sapiens, MM1.S, 24 h, read-out: EC50 (cell viability)
Mino BzR cells = assay: Cell viability assay; type: cell-based; conditions: Homo sapiens, 24 h, read-out: EC50 (cell viability)
[2] = biological target: C-L (β1) proteasomal sub-catalytic activity (Homo sapiens, UniProt P28072); assay: Cell-based proteasome activity assay; conditions: Ki50 C-L (β1), 24 h treatment
Mino cells = assay: Cell viability assay; type: cell-based; conditions: Homo sapiens, 24 h, read-out: EC50 (cell viability)
Method in brief: as §1

Ki ([1]; ARD cells) [nM]	Ki ([1]; MM.1R cells) [nM]	Ki ([1]; U266 cells) [nM]	EC50 (U266 cells) [nM]	EC50 (U266 BzR cells) [nM]	EC50 (MM.1S cells) [nM]	EC50 (MM.1S BzR cells) [nM]	Ki ([2]; ARD cells) [nM]	Ki ([2]; MM.1R cells) [nM]	Ki ([2]; U266 cells) [nM]	Structure (SMILES)	EC50 (Granta BzR cells) [nM]	EC50 (Granta cells) [nM]	EC50 (Mino BzR cells) [nM]	EC50 (Mino cells) [nM]
92.8 ± 19.1	29.3 ± 7.83	74.9 ± 16.8	34.7 ± 2.1	169 ± 15	25.5 ± 0.9	449 ± 23	19.6 ± 8.32	7.41 ± 1.59	16.1 ± 4.01	CC(C)C[C@H](NC(=O)CNC(=O)c1cc(Cl)ccc1Cl)B(O)O [IXA, ixazomib]	774 ± 150	147 ± 12	336 ± 30	97.6 ± 4.6
			2.7 ± 0.2	14.1 ± 2	2.31 ± 0.03	28.4 ± 0.6				CC(C)C[C@H](NC(=O)[C@H](Cc1ccccc1)NC(=O)c1cnccn1)B(O)O [BTZ, bortezomib]	51.5 ± 9.3	14.9 ± 1.6	23.4 ± 1.1	10 ± 0.4
			6.9 ± 0.5	10.9 ± 1.4	5.5 ± 0.2	27.7 ± 1.6				CC(C)C[C@H](NC(=O)[C@H](CCc1ccccc1)NC(=O)CN1CCOCC1)C(=O)N[C@@H](Cc1ccccc1)C(=O)N[C@@H](CC(C)C)C(=O)[C@@]1(C)CO1 [CAR, carfilzomib]	24.2 ± 1.4	11.7 ± 0.3	20.7 ± 0.7	6.3 ± 0.3
